Data published in ChEMBL document CHEMBL2062460, “Disubstituted thiourea derivatives and their activity on CNS: synthesis and biological evaluation” (Eur J Med Chem, 2012).
Values after ≈ are worked out from the molar mass of the structure shown. Active and inactive are the calls of the source. The rule behind the calls is not given here.

Assays:
[1] = tested on: Staphylococcus aureus; test: Antibacterial activity against Staphylococcus aureus ATCC 29213 after 18 hrs by twofold serial agar dilution technique; assay type: functional; settings: ATCC 29213, 18 h
How it was run: (§1)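 Twofold serial agar dilution on Mueller–Hinton II agar, following CLSI guidelines. Compounds were dissolved in methanol or DMSO and tested at final agar concentrations of 3.125–400 µg/mL. Final inoculum was 10^4 CFU/mL.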

[2] = tested on: Staphylococcus aureus; test: Antibacterial activity against methicillin-resistant Staphylococcus aureus clinical isolate 277/08 after 18 hrs by twofold serial agar dilution technique; assay type: functional; settings: clinical isolate 277/08, 18 h
How it was run: (§2)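 Clinical isolates came from patients in Warsaw Medical University Hospitals and were classed as methicillin-susceptible or -resistant. MIC was determined by twofold serial agar dilution on Mueller–Hinton II agar (CLSI), 3.125–400 µg/mL in agar, with compounds in methanol or DMSO. Inoculum was 10^4 CFU/mL and plates were read after 18 h at 35 °C.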

[3] = tested on: Staphylococcus aureus; test: Antibacterial activity against methicillin-susceptible Staphylococcus aureus clinical isolate 367/09 after 18 hrs by twofold serial agar dilution technique; assay type: functional; settings: clinical isolate 367/09, 18 h; how it was run: as §2
[4] = tested on: Candida parapsilosis; test: Antifungal activity against Candida parapsilosis ATCC 22019 at 400 ug/disc after 18 hrs by disc diffusion method; assay type: functional, organism-based
How it was run: (§3)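 Yeasts tested by disc diffusion (CLSI) on RPMI agar with 2% glucose; 9 mm paper discs bearing 400 µg compound from methanol or DMSO solution; inhibition zone diameter read after 18 h at 35 °C.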

[5] = tested on: Staphylococcus aureus; test: Antibacterial activity against methicillin-resistant Staphylococcus aureus clinical isolate 356/09 after 18 hrs by twofold serial agar dilution technique; assay type: functional; settings: clinical isolate 356/09, 18 h; how it was run: as §2
[6] = tested on: Micrococcus luteus; test: Antibacterial activity against Micrococcus luteus ATCC 10240 after 18 hrs by twofold serial agar dilution technique; assay type: functional; settings: ATCC 10240, 18 h
[7] = tested on: Staphylococcus epidermidis; test: Antibacterial activity against Staphylococcus epidermidis ATCC 12228 after 18 hrs by twofold serial agar dilution technique; assay type: functional; settings: ATCC 12228, 18 h; how it was run: as §1
[8] = tested on: Staphylococcus aureus; test: Antibacterial activity against methicillin-resistant Staphylococcus aureus clinical isolate 275/08 after 18 hrs by twofold serial agar dilution technique; assay type: functional; settings: clinical isolate 275/08, 18 h; how it was run: as §2
[9] = tested on: Staphylococcus epidermidis; test: Antibacterial activity against methicillin-resistant Staphylococcus epidermidis clinical isolate 316/08 after 18 hrs by twofold serial agar dilution technique; assay type: functional; settings: clinical isolate 316/08, 18 h; how it was run: as §2
[10] = tested on: Staphylococcus aureus; test: Antibacterial activity against methicillin-susceptible Staphylococcus aureus clinical isolate 339/09 after 18 hrs by twofold serial agar dilution technique; assay type: functional; settings: clinical isolate 339/09, 18 h; how it was run: as §2
[11] = tested on: Staphylococcus aureus; test: Antibacterial activity against methicillin-resistant Staphylococcus aureus clinical isolate 306/08 after 18 hrs by twofold serial agar dilution technique; assay type: functional; settings: clinical isolate 306/08, 18 h; how it was run: as §2
[12] = tested on: Micrococcus luteus; test: Antibacterial activity against Micrococcus luteus ATCC 9341 at 400 ug/disc after 18 hrs by disc diffusion method; assay type: functional; settings: ATCC 9341, 18 h, read-out: DIZ
How it was run: (§4)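 Disc diffusion per CLSI on Mueller–Hinton II agar; 9 mm paper discs loaded from methanol or DMSO solutions to 400 µg per disc, dried; growth inhibition zone diameter read after 18 h at 35 °C.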

[13] = tested on: Staphylococcus aureus; test: Antibacterial activity against methicillin-susceptible Staphylococcus aureus clinical isolate 268/08 after 18 hrs by twofold serial agar dilution technique; assay type: functional; settings: clinical isolate 268/08, 18 h; how it was run: as §2
[14] = tested on: Staphylococcus aureus; test: Antibacterial activity against Staphylococcus aureus ATCC 25923 after 18 hrs by twofold serial agar dilution technique; assay type: functional; settings: ATCC 25923, 18 h; how it was run: as §1
[15] = tested on: Staphylococcus epidermidis; test: Antibacterial activity against Staphylococcus epidermidis ATCC 12228 at 400 ug/disc after 18 hrs by disc diffusion method; assay type: functional; settings: ATCC 12228, 18 h, read-out: DIZ; how it was run: as §4
[16] = tested on: Staphylococcus epidermidis; test: Antibacterial activity against methicillin-resistant Staphylococcus epidermidis clinical isolate 315/08 after 18 hrs by twofold serial agar dilution technique; assay type: functional; settings: clinical isolate 315/08, 18 h; how it was run: as §2
[17] = tested on: Staphylococcus epidermidis; test: Antibacterial activity against methicillin-resistant Staphylococcus epidermidis clinical isolate 340/09 after 18 hrs by twofold serial agar dilution technique; assay type: functional; settings: clinical isolate 340/09, 18 h; how it was run: as §2
[18] = tested on: Proteus vulgaris; test: Antibacterial activity against Proteus vulgaris NCTC 4635 at 400 ug/disc after 18 hrs by disc diffusion method; assay type: functional, organism-based; how it was run: as §4
[19] = tested on: Staphylococcus aureus; test: Antibacterial activity against methicillin-susceptible Staphylococcus aureus clinical isolate 338/08 after 18 hrs by twofold serial agar dilution technique; assay type: functional; settings: clinical isolate 338/08, 18 h; how it was run: as §2
[20] = tested on: Staphylococcus epidermidis; test: Antibacterial activity against methicillin-resistant Staphylococcus epidermidis clinical isolate 311/08 after 18 hrs by twofold serial agar dilution technique; assay type: functional; settings: clinical isolate 311/08, 18 h; how it was run: as §2
[21] = tested on: Staphylococcus aureus; test: Antibacterial activity against Staphylococcus aureus ATCC 25923 at 400 ug/disc after 18 hrs by disc diffusion method; assay type: functional; settings: ATCC 25923, 18 h, read-out: DIZ; how it was run: as §4
[22] = tested on: Bacillus subtilis; test: Antibacterial activity against Bacillus subtilis ATCC 6633 at 400 ug/disc after 18 hrs by disc diffusion method; assay type: functional; settings: ATCC 6633, 18 h, read-out: DIZ; how it was run: as §4
[23] = tested on: Staphylococcus aureus; test: Antibacterial activity against methicillin-susceptible Staphylococcus aureus clinical isolate 256/08 after 18 hrs by twofold serial agar dilution technique; assay type: functional; settings: clinical isolate 256/08, 18 h; how it was run: as §2
[24] = tested on: Bacillus cereus; test: Antibacterial activity against Bacillus cereus ATCC 11778 at 400 ug/disc after 18 hrs by disc diffusion method; assay type: functional; settings: ATCC 11778, 18 h, read-out: DIZ; how it was run: as §4
[25] = tested on: Escherichia coli; test: Antibacterial activity against Escherichia coli ATCC 10538 at 400 ug/disc after 18 hrs by disc diffusion method; assay type: functional, organism-based; how it was run: as §4
[26] = Cytotoxicity against human MT4 cells after 96 hrs by MTT assay; assay type: cell-based
[27] = tested on: Staphylococcus aureus; test: Antibacterial activity against methicillin-susceptible Staphylococcus aureus clinical isolate 369/09 after 18 hrs by twofold serial agar dilution technique; assay type: functional; settings: clinical isolate 369/09, 18 h; how it was run: as §2
[28] = tested on: Staphylococcus aureus; test: Antibacterial activity against Staphylococcus aureus NCTC 4163 after 18 hrs by twofold serial agar dilution technique; assay type: functional; settings: NCTC 4163, 18 h; how it was run: as §1
[29] = tested on: Staphylococcus aureus; test: Antibacterial activity against methicillin-resistant Staphylococcus aureus clinical isolate 309/08 after 18 hrs by twofold serial agar dilution technique; assay type: functional; settings: clinical isolate 309/08, 18 h; how it was run: as §2
[30] = tested on: Staphylococcus aureus; test: Antibacterial activity against methicillin-resistant Staphylococcus aureus clinical isolate 376/09 after 18 hrs by twofold serial agar dilution technique; assay type: functional; settings: clinical isolate 376/09, 18 h; how it was run: as §2
[31] = tested on: Candida albicans; test: Antifungal activity against Candida albicans ATCC 90028 at 400 ug/disc after 18 hrs by disc diffusion method; assay type: functional, organism-based; how it was run: as §3
[32] = tested on: Staphylococcus aureus; test: Antibacterial activity against methicillin-susceptible Staphylococcus aureus clinical isolate 372/09 after 18 hrs by twofold serial agar dilution technique; assay type: functional; settings: clinical isolate 372/09, 18 h; how it was run: as §2
[33] = tested on: Enterococcus hirae; test: Antibacterial activity against Enterococcus hirae ATCC 10541 at 400 ug/disc after 18 hrs by disc diffusion method; assay type: functional; settings: ATCC 10541, 18 h, read-out: DIZ; how it was run: as §4
[34] = tested on: Bordetella bronchiseptica; test: Antibacterial activity against Bordetella bronchiseptica ATCC 4617 at 400 ug/disc after 18 hrs by disc diffusion method; assay type: functional, organism-based; how it was run: as §4
[35] = tested on: Staphylococcus aureus; test: Antibacterial activity against methicillin-susceptible Staphylococcus aureus clinical isolate 261/08 after 18 hrs by twofold serial agar dilution technique; assay type: functional; settings: clinical isolate 261/08, 18 h; how it was run: as §2
[36] = tested on: Staphylococcus aureus; test: Antibacterial activity against Staphylococcus aureus ATCC 29213 at 400 ug/disc after 18 hrs by disc diffusion method; assay type: functional; settings: ATCC 29213, 18 h, read-out: DIZ; how it was run: as §4

S=C(Nc1ccc(Br)cc1)Nc1nc[nH]n1
MIC [1]: 25 µg/mL (≈ 83.8 µM) | MIC [2]: 50 µg/mL (≈ 168 µM) | MIC [3]: 50 µg/mL (≈ 168 µM) | diameter of the inhibition zone (DIZ) [4]: inactive | MIC [5]: 50 µg/mL (≈ 168 µM) | MIC [6]: 12.5 µg/mL (≈ 41.9 µM) | MIC [7]: 25 µg/mL (≈ 83.8 µM) | MIC [8]: 100 µg/mL (≈ 335 µM) | MIC [9]: 50 µg/mL (≈ 168 µM) | MIC [10]: 50 µg/mL (≈ 168 µM) | MIC [11]: 50 µg/mL (≈ 168 µM) | zone of inhibition at 400 µg/disc [12]: 28 mm | MIC [13]: 50 µg/mL (≈ 168 µM) | MIC [14]: 50 µg/mL (≈ 168 µM) | zone of inhibition at 400 µg/disc [15]: 16 mm | MIC [16]: 50 µg/mL (≈ 168 µM) | MIC [17]: 25 µg/mL (≈ 83.8 µM) | diameter of the inhibition zone (DIZ) [18]: inactive | MIC [19]: 50 µg/mL (≈ 168 µM) | MIC [20]: 50 µg/mL (≈ 168 µM) | zone of inhibition at 400 µg/disc [21]: 22 mm | zone of inhibition at 400 µg/disc [22]: 30 mm | MIC [23]: 25 µg/mL (≈ 83.8 µM) | zone of inhibition at 400 µg/disc [24]: 18 mm | diameter of the inhibition zone (DIZ) [25]: inactive | CC50 at 96 h [26]: > 100 µM | MIC [27]: 50 µg/mL (≈ 168 µM) | MIC [28]: 50 µg/mL (≈ 168 µM) | MIC [29]: 50 µg/mL (≈ 168 µM) | MIC [30]: 50 µg/mL (≈ 168 µM) | diameter of the inhibition zone (DIZ) [31]: inactive | MIC [32]: 25 µg/mL (≈ 83.8 µM) | zone of inhibition at 400 µg/disc [33]: 25 mm | diameter of the inhibition zone (DIZ) [34]: inactive | MIC [35]: 25 µg/mL (≈ 83.8 µM) | zone of inhibition at 400 µg/disc [36]: 16 mm
